Results reported in PubChem BioAssay.
Inconclusive results are not listed.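 How the source made its calls, unless noted: active means inhibition over a set limit, the all-compound mean plus 3 SD, in both replicate runs; inconclusive means over that limit in just one replicate run; inactive means at or under that limit in both runs.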

How the values were obtained:
[1] = OD615 S. cerevisiae growth inhibition, permissive medium, pilot counter-assay, permissive growth control for S. cerevisiae lifespan shortening project (AID 705;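 active means growth inhibition above 25% in both replicates, a cutoff set 3 SD above the mean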); conditions: OD615, 24 h, at 10 µM, hits give high values
In short: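 System: S. cerevisiae with engineered DeaD lifespan system / Measured by: absorbance (optical density) at 615 nm / Read-out: reduction in yeast growth (OD615) / Times: 4 h cell pre-growth, 24 h exposure at 30 °C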

[2] = Restrictive medium S. cerevisiae growth inhibition, OD615, pilot screen of yeast lifespan reduction project, restrictive growth control (AID 706;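 active means growth inhibition above a set limit, 3 SD over mean compound inhibition, in both replicates, cut at about 43% in these data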;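 further: modified DeaD lifespan yeast strain shifted to restrictive glucose medium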); conditions: OD615, 48 h, at 10 µM, hits give high values
In short: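 System: Engineered S. cerevisiae DeaD strain | Buffer or medium: Glucose-based CSMM-D restrictive medium | Schedule: 4 h pre-incubation, 48 h exposure at 30 °C | Technique: Optical density at 615 nm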

[3] = viability gain of MRP-1-high H69AR cells under doxorubicin, pilot screen, MRP-1 activator project, CellTiter-Glo, duplicate (AID 807;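 active means viability increase at or above a cutoff of the median across tested compounds plus 3 SD, cut at about 8.5% in these data, passing the limit was not always enough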;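 further: compound pretreatment 18-22 h then 72 h combined with doxorubicin; 0% = doxorubicin alone and 100% = vehicle without doxorubicin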); conditions: H69AR viability with doxorubicin, CellTiter-Glo luminescence; at 10 µM; hits give high values
[4] = growth suppression of beta-catenin knockout HCT116, pilot screen, human colon tumor cells (AID 823;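 active means cell viability at or below a set limit in both duplicate runs, the limit being the all-compound median minus 4 SD, cut at about 23% in these data, passing the limit was not always enough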;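 further: 0% = wells killed by 20 µM Hyamine and 100% = untreated DMSO cell wells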); conditions: CellTiter-Glo, 60 h, at 10 µM, hits give low values
[5] = growth suppression of PTEN-deleted HCT116, pilot screen, cell-based, HCT116 clonal line, CellTiter-Glo (AID 824;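 active means viability at or below 27.92% in each of two runs, the all-compound median minus 4 SD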;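 further: 0% = 20 µM Hyamine control and 100% = vehicle cell control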); conditions: 60 h, at 10 µM, hits give low values
[6] = inhibitors of the yeast RAM network, pilot screen, dse1pr::URA3 reporter, 5-FOA selection (AID 869);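 further: 0% = DMSO wells with no growth and 100% = 10 µM 1-NA-PP1 with full growth; RAM network block rescues cells from 5-FOA so hits raise OD615 growth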; conditions: S. cerevisiae dse1pr::URA3 5-FOA growth, OD615, 2 d; at 10 µM; hits give high values; strain carries analog-sensitive mutant Cbk1 kinase
[7] = RAM signaling pathway blockade in yeast – S. cerevisiae, Pdr1DBD-CYC8 efflux-inhibited sensitized strain, primary screen (AID 1298;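 active means RAM network inhibition above 8.4% in each of two replicates, 3 SD over the compound average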;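 further: 0% = DMSO untreated cells without growth and 100% = 10 µM 1-NA-PP1 full growth; higher means more yeast growth rescued from 5-FOA killing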); conditions: S. cerevisiae cbk1-as DSE1-URA3 strain, 5-FOA growth OD615, 2 d; at 50 µM; hits give high values

Cc1cc(Oc2ccccc2)nc2ccc(O)cc12
inactive: growth inhibition [1] -1.63% | growth inhibition [2] 3.26% | viability increase [3] -5.89% | viability [4] 89.9% | viability [5] 80.2% | inhibition [6] 1.14% | RAM network inhibition [7] -0.04%

CC(=O)N1CCc2cc(C(=O)CN3CCCN(Cc4ccc(F)cc4)C3)ccc21
inactive: growth inhibition [1] 4.55% | growth inhibition [2] 9.21% | viability increase [3] -1.12% | viability [4] 102% | viability [5] 95.8% | inhibition [6] 1.48% | RAM network inhibition [7] 2.92%

O=C(CCCN1C(=O)CSc2ncccc21)N1CCN(Cc2ccccc2)CC1
inactive: growth inhibition [1] -1.92% | growth inhibition [2] -2.68% | viability increase [3] -2.06% | viability [4] 92.4% | viability [5] 91.7% | inhibition [6] 2.33% | RAM network inhibition [7] 2.55%

CNS(=O)(=O)c1ccc(Oc2ccc(S(=O)(=O)NC)cc2)cc1
inactive: growth inhibition [1] 2.02% | growth inhibition [2] 2.91% | viability increase [3] -0.17% | viability [4] 86.7% | viability [5] 83.9% | inhibition [6] 2% | RAM network inhibition [7] 3.27%

COc1ccc(-c2nc(C#N)c(NCCCN3CCOCC3)o2)cc1
inactive: growth inhibition [1] 0.22% | growth inhibition [2] -5.34% | viability increase [3] -0.09% | viability [4] 103% | viability [5] 94% | inhibition [6] 1.28% | RAM network inhibition [7] 0.89%

CC(=O)Oc1ccc(C(=O)Nc2nnc(C)s2)cc1
inactive: growth inhibition [1] -10.4% | growth inhibition [2] -4.59% | viability increase [3] -2.2% | viability [4] 100% | viability [5] 104% | inhibition [6] 2.9% | RAM network inhibition [7] -0.78%

COc1ccc(N(C)C(=O)c2ccc3snnc3c2)cc1
inactive: growth inhibition [1] 4.09% | growth inhibition [2] -8.11% | viability increase [3] -1.56% | viability [4] 105% | viability [5] 94.3% | inhibition [6] 2.6% | RAM network inhibition [7] 0.05%

O=C(Cn1c(=O)oc2cc(S(=O)(=O)N3CCCCCC3)ccc21)NC1CCCCCCC1
inactive: growth inhibition [1] -9.87% | growth inhibition [2] -14.8% | viability increase [3] -7.86% | viability [4] 95.2% | viability [5] 88.5% | inhibition [6] 4.98% | RAM network inhibition [7] 10.5%

Cc1ccc(C)c(NC(=O)C2CC=CCC2C(=O)O)c1 (stereo unspecified)
inactive: growth inhibition [1] 3.24% | growth inhibition [2] 5.03% | viability increase [3] -0.5% | viability [4] 101% | viability [5] 104% | inhibition [6] 1.96% | RAM network inhibition [7] 4.68%

O=C(O)C1C(c2ccccc2)C(C(=O)OCc2ccco2)C1c1ccccc1 (stereo unspecified)
inactive: growth inhibition [1] -15.4% | growth inhibition [2] -14.6% | viability increase [3] -3.32% | viability [4] 89.5% | viability [5] 88.3% | inhibition [6] 0.645% | RAM network inhibition [7] 6.05%

CC(=O)Nc1ccc(S(=O)(=O)NCc2ccc3c(c2)cc(C)n3C)cc1
inactive: growth inhibition [1] 8.2% | growth inhibition [2] 10.1% | viability increase [3] 0.21% | viability [4] 101% | viability [5] 99.2% | inhibition [6] 3.49% | RAM network inhibition [7] 2.12%

COc1ccc(C2CC(c3cccc(OC)c3)n3nc(N)nc3N2)cc1 (stereo unspecified)
inactive: growth inhibition [1] -5.42% | growth inhibition [2] 9.84% | viability increase [3] 1.37% | viability [4] 100% | viability [5] 92.7% | inhibition [6] 2.04% | RAM network inhibition [7] -1.58%

N#CCc1nc2n(n1)Cc1ccccc1-2
inactive: growth inhibition [1] -6.24% | growth inhibition [2] -25.7% | viability increase [3] 0.02% | viability [4] 105% | viability [5] 96.8% | inhibition [6] 3.54% | RAM network inhibition [7] 2.06%

CC(=O)C1C(c2ccc(Cl)cc2)NC(=O)NC1(O)C(F)(F)F (stereo unspecified)
inactive: growth inhibition [1] -9.25% | growth inhibition [2] -12% | viability increase [3] -0.16% | viability [4] 103% | viability [5] 101% | inhibition [6] 0.825% | RAM network inhibition [7] 3.45%

Cc1ccc2[nH]c(=O)c3cc(C(=O)N4CCN(C(=O)c5ccco5)CC4)sc3c2c1
inactive: growth inhibition [1] 5.33% | growth inhibition [2] 7.05% | viability increase [3] -3.84% | viability [4] 99% | viability [5] 92.3% | inhibition [6] 1.16% | RAM network inhibition [7] 7.89%

O=C1O/C(=C\C(=O)N2CCOCC2)c2ccccc21
inactive: growth inhibition [1] -2.53% | growth inhibition [2] 2.46% | viability increase [3] -1.56% | viability [4] 94.5% | viability [5] 99.2% | inhibition [6] 2.46% | RAM network inhibition [7] 4.69%

CCC(=O)Nc1ccc(C(=O)n2nc(C)cc2C)cc1
inactive: growth inhibition [1] 15.8% | growth inhibition [2] 7.33% | viability increase [3] -2.24% | viability [4] 103% | viability [5] 98.9% | inhibition [6] 1.12% | RAM network inhibition [7] -0.72%

CCN(CC)C1=CC(=O)OC12CCCCC2
inactive: growth inhibition [1] -13.1% | growth inhibition [2] 0.735% | viability increase [3] -2.99% | viability [4] 98.5% | viability [5] 93.7% | inhibition [6] 2.08% | RAM network inhibition [7] 9.79%

Cc1ccc(OC(=O)CCC(=O)Nc2ccc(S(=O)(=O)Nc3cc(C)on3)cc2)cc1
inactive: growth inhibition [1] -2.27% | growth inhibition [2] 0.38% | viability increase [3] -1.11% | viability [4] 109% | viability [5] 106% | inhibition [6] 0.875% | RAM network inhibition [7] 3.97%

O=C(CCCOc1ccc(Cl)cc1)N1CCCCC1
inactive: growth inhibition [1] -13.2% | growth inhibition [2] -11.9% | viability increase [3] 3.35% | viability [4] 96.1% | viability [5] 96.8% | inhibition [6] 0.44% | RAM network inhibition [7] -0.78%

Oc1cc(Cc2ccccc2)cnc1CN1CCCCC1
inactive: growth inhibition [1] -10.9% | growth inhibition [2] 2.06% | viability increase [3] -1% | viability [4] 95.6% | viability [5] 98% | inhibition [6] 0.305% | RAM network inhibition [7] 3.35%

Clc1ccc2nc3ccccn3c2c1
inactive: growth inhibition [1] -6.63% | growth inhibition [2] -5.02% | viability increase [3] -4.02% | viability [4] 109% | viability [5] 106% | inhibition [6] 1.56% | RAM network inhibition [7] 2.48%

CCSc1nnc(Cc2cc(=O)[nH]c(=O)[nH]2)n1-c1cccc(C)c1
inactive: growth inhibition [1] -8.16% | growth inhibition [2] -4.58% | viability increase [3] -1.79% | viability [4] 105% | viability [5] 94.3% | inhibition [6] 1.77% | RAM network inhibition [7] 0.26%
